This is an account of results in publication PMC7089137 (Pharmaceutical Chemistry Journal, 2019).

One assay deals with Vaccina virus. The assay is described as follows: microbe, parasite or virus in culture. The assay is classed as cell-based, vaccinia virus Lederle strain. The settings on record: Orthopoxvirus vaccinia, HEL, read-out: EC50 Vaccina virus.
The test system of assay [1] is L1210, CEM and HeLa cells. The assay is described as follows: Cytostatic activity over the three tumor cell lines. The assay is classed as cell-based. The gist of the method: (§1)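 Each well is seeded with (5–7.5) × 10^4 tumor cells and exposed to test compound at 100, 20, 4, 0.8, 0.16 and 0.032 μg/mL (5-fold dilutions). Cells grow at 37°C in humidified CO2: 48 h for murine L1210, 72 h for human CEM and HeLa. They are then counted with a Coulter counter. IC50 is the concentration halving proliferation, reported as mean ± SD of at least two to three independent experiments. Cisplatin is the reference.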

Another assay concerns Punta Toro virus. The assay is described as follows: Inhibition of virus-induced cytopathicity, Punta Toro virus in Vero. The assay is classed as cell-based. The settings on record: Vero cell cultures.
A further assay deals with Sindbis virus. The assay is described as follows: Inhibition of virus-induced cytopathicity, Sindbis virus in Vero. The assay is classed as cell-based. The note with it: Vero cell cultures.
Assay [2] has as its system human cervix carcinoma HeLa cells. Description: Cytostatic assay, inhibition of HeLa cell proliferation. The assay is classed as cell-based. The settings on record: 72 h, read-out: IC50 HeLa. An outline of the steps:
as §1

The subject of a further assay is Para influenza-3 virus. The assay is described as follows: Inhibition of virus-induced cytopathicity, parainfluenza-3 virus in Vero. The assay is classed as cell-based.
In another assay the test system is Reo virus-1. Description: Inhibition of virus-induced cytopathicity, reovirus-1 in Vero. The assay is classed as cell-based. The settings on record: Vero cell cultures.

SMILES strings stand for the structures. ≈ marks a conversion by molar mass, not a printed value.

For the compound `N#Cc1ccc(NC(=S)NN)cc1` [I, N-(4-cyanophenyl)hydrazinecarbothioamide], the EC50 with Vaccina virus fell in the range of 45 to 50 µg/mL (≈ 234 to 260 µM).
Same read-out and setting: the figure for `CSc1ccc(NC(=S)NN)cc1` [II, N-(4-methylsulfanylphenyl)hydrazinecarbothioamide] is 45 to 50 µg/mL (≈ 211 to 234 µM).
On to `N#Cc1ccc(NC(=S)NN=Cc2ccccc2)cc1` [Ia, 2-Benzylidene-N-(4-cyanophenyl)hydrazinecarbothioamide], for which, in assay [1] (tumor cell lines L1210, CEM, HeLa), the “cytostatic activity (in words)” value is reported as “did not show cytostatic activity”.
On to `N#Cc1ccc(NC(=S)NN=Cc2ccc(N(CCCl)CCCl)cc2)cc1` [Ig, 2-{4-[Bis(2-chloroethyl)amino]benzylidene}-N-(4-cyanophenyl)hydrazinecarbo thioamide], for which, in the assay with Punta Toro virus, the “inhibitory activity against Punta Toro virus (in words)” value is on record as “no inhibitory activity”. Further, the “inhibitory activity against Sindbis virus (in words)” value with Sindbis virus is “no inhibitory activity”. Also, the IC50 in assay [1] (read-out: IC50 cytostatic activity) is 0.3 to 2.5 µg/mL (≈ 0.714 to 5.95 µM); in assay [2], 0.3 µg/mL (≈ 0.714 µM). Moreover, in the assay on Para influenza-3 virus, the “inhibitory activity against parainfluenza virus-3 (in words)” value is listed as “no inhibitory activity”. The “inhibitory activity against reovirus-1 (in words)” value in the assay with Reo virus-1 was “no inhibitory activity”.
